# High-throughput results deposited in PubChem by several laboratories.
# Hits are enriched below; roughly 1.9% of the tested compounds scored in any of these assays.
# IDE cell inh: cellular human IDE inhibition; inhibition, % at 5.59 µM; actives 0.41% (n = 320,000); HEK cells, FAbetaB cleavage, fluorescence polarization;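 active = percent inhibition above the average of all tested compounds plus 3 SD, set per screening campaign, cut at about 16% in these data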;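 also: IDE supplied by intact live HEK cells; FP after avidin binding of uncleaved biotin substrate so inhibition keeps polarization high; 0% = DMSO wells and 100% = 60 µM reference IDE inhibitor Ii1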
# UBC13 inh: blocks human UBC13 polyubiquitin chain formation; P61088; TR-FRET; inhibition, % at 20 µM; actives 0.47% (n = 330,000); AID 485273; in the data active = inhibition above about 45%, passing the limit was not always enough; inconclusive = no clear call, values can overlap the other calls
# Target sequence (P61088 whole entry, looked up): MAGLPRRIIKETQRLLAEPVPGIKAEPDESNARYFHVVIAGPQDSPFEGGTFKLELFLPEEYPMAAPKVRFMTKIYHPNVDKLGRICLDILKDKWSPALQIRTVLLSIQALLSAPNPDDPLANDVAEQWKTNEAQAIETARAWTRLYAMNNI
# IDE cell activ: boosts human insulin-degrading enzyme activity in HEK cells. P14735. FAbeta-B cleavage, fluorescence polarization; 0% vehicle, 100% cell-free pure enzyme wells. activation, % at 5.96 µM. actives 0.073% (n = 340,000);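 active = activation above the mean of all tested compounds plus 3 SD, set per screening campaign, cut at about 17% in these data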
# procasp3 activ: procaspase-3 (human) activation. P42574. recombinant procaspase-3 D3A, Ac-DEVD-pNA absorbance 405 nm. activation, % at 8.5 µM. actives 0.11% (n = 330,000);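 active = activation above the mean of all tested compounds plus 3 SD, cut at about 21% in these data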;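 also: 0% = DMSO alone and 100% = DMSO wells spiked with extra 5 µM PC-3 D3A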
#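 System: Procaspase-3 D3A mutant. Medium: Zinc-free 300 mM NaCl, 50 mM HEPES, 0.01% Triton X-100. Schedule: 1 h preincubation plus 2 h reaction at 25 °C. Measured by: 405 nm absorbance of p-nitroaniline, reads at 0 and 120 min. Read-out: percent activation relative to control range.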
# procasp7 counter: counter-screen for procaspase-3 activators: activators of human procaspase-7; P55210; activation, % at 8.5 µM; recombinant procaspase-7, Ac-DEVD-pNA absorbance 405 nm; D23A/D198A/D206A triple mutant, cannot self-cleave; scale: DMSO 0, 5 µM enzyme 100; AID 463210; actives 0.093% (n = 330,000);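 active = percent activation above the screen-wide mean plus 3 SD, cut at about 25% in these data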
#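 Material: Procaspase-7 triple mutant (PC-7 D3A) | Quantity: 2 µM procaspase-7 mutant as dispensed | Reagent: DEVD-pNA substrate | Times: 1 h preincubation, 2 h reaction | Technique: 405 nm absorbance of p-nitroaniline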
# PHOSPHO1 block: inhibitors of human PHOSPHO1 phosphatase; actives 1.1% (n = 290,000); Q8TCT1; recombinant PHOSPHO1, absorbance phosphatase assay; inhibition, % at 13.3 µM; in the data active = inhibition above about 60%
# Target sequence (Q8TCT1 whole entry, looked up): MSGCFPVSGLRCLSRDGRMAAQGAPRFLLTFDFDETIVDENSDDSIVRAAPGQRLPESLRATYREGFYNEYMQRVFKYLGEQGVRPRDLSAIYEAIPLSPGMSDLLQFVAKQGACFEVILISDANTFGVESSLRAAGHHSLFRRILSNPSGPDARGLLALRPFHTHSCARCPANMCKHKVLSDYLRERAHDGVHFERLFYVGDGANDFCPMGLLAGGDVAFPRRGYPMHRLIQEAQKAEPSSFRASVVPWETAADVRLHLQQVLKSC
# Casp3 UBC13 ctr: counter-screen for UBC13 inhibitors: human caspase-3 inhibition; Recombinant caspase-3, Caspase-Glo 3/7 luminescence, 60 min; AID 488856; inhibition, % at 20 µM; actives 4% (n = 1,400); shares compounds with UBC13 inh;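 active = mean inhibition across replicates above about 26%, limit read from the data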;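 also: plate controls were DMSO with caspase-3 for no effect and DMSO wells lacking enzyme for full effect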
# UBC13 confirm: human UBC13 polyubiquitin inhibition, confirmed; shares compounds with UBC13 inh; inhibition, % at 10 µM; UBC13 polyubiquitination, TR-FRET, biochemical; actives 68% (n = 1,400); in the data active = inhibition above about 45%; inconclusive = no clear call, values can overlap the other calls
# An asterisk follows results filed as active; ? = inconclusive; nt = no result shown.
SMILES,IDE cell inh,UBC13 inh,IDE cell activ,procasp3 activ,procasp7 counter,PHOSPHO1 block,Casp3 UBC13 ctr,UBC13 confirm
CCC1Sc2ccc(S(=O)(=O)CCC(=O)Nc3cc(C)ccn3)cc2NC1=O (stereo unspecified),0,3,-1,6,7,58,nt,nt
CC(C)(C)c1cc(NCCCn2ccnc2)n2ncc(-c3ccccc3)c2n1,-3,61*,nt,-7,-4,-10,0,55*
NC(N)=N/N=C/c1ccc2cccc(OCc3ccccc3)c2n1,-1,50*,1,-21,2,28,-1,41
CCC(C)[C@H]1CN=C(N)N1CCc1cccc2ccccc12 (stereo partly specified),2,45*,-6,-3,-5,nt,2,51*
COc1ccc(C(CNC(=O)COc2c(C)cc(C)cc2C)N2CCOCC2)cc1 (stereo unspecified),4,51*,3,-3,2,nt,-1,29
COc1ccc(N(CC(=O)NC2CCCC2)C(=O)c2ccc(C)s2)cc1OC,-1,1,3,-4,7,31,nt,nt
Cc1ccc(-c2ccc(=O)n(Cc3c(F)cccc3Cl)n2)cc1,nt,-3,3,nt,nt,48,nt,nt
Cc1ccc(S(=O)(=O)N2CCC3(CC2)OCCO3)s1,2,-7,5,2,-7,23,nt,nt
O=C(Nc1ccc2oc(-c3ccncc3)nc2c1)c1ccc2c(c1)OCO2,9,12,-15,-1,1,25,nt,nt
C#CCOCCOCCOCCNc1nc(N2CCN(C(=O)[C@H]([C@@H](C)CC)n3cc(CCCCN)nn3)CC2)nc(N2CCN(C(=O)[C@H]([C@@H](C)CC)n3cc(CCCN=C(N)N)nn3)CC2)n1,-5,53*,0,1,-5,nt,-2,48*
CN(C)CCC(=O)C(Cc1ccccc1)c1ccccc1 (stereo unspecified),5,47*,4,-24,-18,nt,4,40
CCCCN(CC)CCNC(=O)c1cc2c(=O)n(CC)c3ccccc3c2s1,0,72*,2,12,10,16,-3,91*
Cc1oc2ncnc(N)c2c1C,-5,26,7,-3,-2,-5,nt,nt
O=C(CCCCCn1c(=S)[nH]c2cc3c(cc2c1=O)OCO3)N1CCN(c2ccccc2)CC1,8,-2,-9,2,-8,-8,nt,nt
Cc1ccc(-c2oc3ncnc(N)c3c2-c2ccc(C)cc2)cc1,2,88*,1,1,7,31,-2,82*
COC(=O)c1ccc(OC(=O)C2CSC3(C)CCC(=O)N23)cc1 (stereo unspecified),3,-28,5,3,-2,nt,nt,nt
Cc1cc(C)cc(OCC(=O)NNC(=O)c2ccccn2)c1,0,96*,1,11,6,nt,2,85*
CC(C)C[C@@H]1CN=C(N)N1C[C@@H]1CCCN1C[C@@H](C(C)C)N1C[C@@H](Cc2ccccc2)N(CCCC2CCCC2)C1=N,1,78*,8,3,8,nt,-4,76*
N#Cc1ccsc1NC(=O)C1CCN(C(=O)c2ccc(Cl)cc2)CC1,1,48*,2,-7,0,nt,-2,79*
Cc1cc(C(=O)Nc2ccc(N3CCOCC3)c3nonc23)ccc1[N+](=O)[O-],-3,-19,5,5,-6,-48,nt,nt
CC(CN1CCCC1)OC(=O)c1ccc(Br)cc1 (stereo unspecified),2,1,3,3,5,28,nt,nt
CCN(c1ccc(OC)cc1)S(=O)(=O)c1ccc(-c2ccc(=O)[nH]n2)o1,6,2,8,2,6,38,nt,nt
CCCOC(=O)c1cccc(Nc2nc(-c3cccnc3)nc3ccccc23)c1,2,49*,-8,7,6,-48,-4,66*
O=C(CCCCCN1C(=O)c2cccc3cccc(c23)C1=O)NCc1cccnc1,-13,76*,nt,-5,-3,34,-3,58*
CC(=O)Nc1cccc(-c2cc(C)c3cc4c(cc3n2)OCO4)c1,nt,-11,1,nt,nt,18,nt,nt
SMILES,IDE cell inh,UBC13 inh,IDE cell activ,procasp3 activ,procasp7 counter,PHOSPHO1 block,Casp3 UBC13 ctr,UBC13 confirm
CCN(Cc1ccccc1)S(=O)(=O)c1ccc(C(=O)N(CCCN(C)C)c2nc3cc4c(cc3s2)OCO4)cc1,2,64*,-11,0,-2,51,-3,104*
CCn1c(O)c(N=NC(=S)NCC2CCCO2)c2ccccc21 (stereo unspecified),3,77*,5,4,7,16,2,95*
CCCCN1C(=N)N([C@@H](CN2CCC[C@H]2CN2C(N)=NC[C@@H]2Cc2ccccc2)C(C)C)C[C@H]1Cc1ccccc1,5,47*,5,-1,2,nt,0,39
CCn1c(SCC(=O)c2ccc3c(c2)OCCO3)nnc1-c1ccco1,9,-1,-4,1,-14,4,nt,nt
O=C(O)c1ccc2c(=O)n3c(nc2c1)/C(=C/c1ccc(F)cc1)CC3,-3,-4,-7,-6,-13,3,nt,nt
O=C(O)CC(C(=O)Nc1ccc(Cl)cc1)N1CCCCCC1 (stereo unspecified),0,5,5,-1,-2,29,nt,nt
O=c1c2cc(NC(=S)NCCCN3CCC(Cc4ccccc4)CC3)ccc2nc2n1CCCCC2,1,51*,-3,0,-4,13,4,85*
CC1CC(C)CN(C(=O)CCCNC(=O)c2ccc(Cl)cc2)C1 (stereo unspecified),9,-1,2,1,0,0,nt,nt
CC(=O)n1cc([C@H]2C=C(C(=O)Nc3ccccc3)O[C@@H](OCCCCO)C2)c2ccccc21,2,69*,-5,1,4,18,2,45
CCCCN(CC)CCCNC(=O)c1cc2c(=O)n(CC)c3ccccc3c2s1,3,50*,3,6,0,29,4,62*
